# Screening data deposited in PubChem BioAssay by Broad Institute.
# E-selectin induc: induces E-selectin expression in human endothelial cells. P16581. HUVEC E-selectin immunofluorescence imaging; normalized: neutral wells 0, TNF-alpha wells 100. activation, % at 7.58 µM. 260,000 tested, 0.37% active;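 active = mean E-selectin-positive cell signal at least 10% of the positive control, reached in at least 60% of replicates, without over 20% cell loss; inconclusive = no rule given, readout overlaps actives, possibly toxicity-flagged; inactive = the rest, including those meeting only one limit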
#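 Assay system: HUVEC primary endothelial cells. Input: 3,000 HUVEC seeded per well. Doses: one compound dose added by pin transfer. Read-out basis: % PE-positive cells. Benchmarks: TNF-alpha high, DMSO low. Detection: immunofluorescence imaging. Buffer or medium: EGM-2, gelatin.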
# DENV2 CPE: DENV2-induced cell death inhibition | AID 651640 | 350,000 tested, 1.7% active | DENV2-infected cells, cytopathic effect rescue, plate reader | CPE inhibition, % at 9.99 µM; in the data active = CPE inhibition above about 20%, passing the limit was not always enough; inconclusive = no clear call, values can overlap the other calls; tested in BHK-21 cells;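 also: 0% = median of neutral control wells and 100% = median of positive control wells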
# F508del corr: CFTR F508del correction in bronchial cells; 350,000 tested, 0.36% active; activity (quench increase), % at 7.58 µM; CFBE cells, YFP halide quenching; stimulated with forskolin plus potentiator P3; % fluorescence drop versus neutral controls; AID 720511;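 active = mean added fluorescence quench of at least 8% versus neutral control, with both replicates also reaching 8%; inconclusive = only one of the mean or replicate conditions met; inactive = mean below 8% and not both replicates reaching 8%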;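 also: cells transiently co-express mutant CFTR-F508del with the halide-sensitive YFP; corrector assay measuring rescue of mutant channel to the surface after 24 h compound exposure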
# FGF22 binding: binders of recombinant human FGF22 by thermal shift | SYPRO orange fluorescence; percent of sucrose octasulfate shift, DMSO zero | activity (Tm shift, normalised), % at 9.99 µM | 340,000 tested, 1.5% active | AID 651658;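 active = mean Tm shift, scaled 0 neutral to 100 positive control, at about 1.3% or above, every replicate too, limit read from the data; inconclusive = no clear call, values can overlap the other calls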
# ERAP1 HTS inh: blocks human ERAP1 aminopeptidase activity; AID 652197; recombinant ERAP1, Leu-AMC fluorescence, 60 min; inhibition, % at 10.7 µM; Q9NZ08; 340,000 tested, 0.15% active;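 active = mean replicate inhibition of at least 30%, or all replicates individually reaching that 30% level; inactive = mean below 30% and not every replicate reaching it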;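 also: 0% = neutral control wells and 100% = L-leucinethiol positive control wells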
# Target sequence (Q9NZ08 whole entry, looked up): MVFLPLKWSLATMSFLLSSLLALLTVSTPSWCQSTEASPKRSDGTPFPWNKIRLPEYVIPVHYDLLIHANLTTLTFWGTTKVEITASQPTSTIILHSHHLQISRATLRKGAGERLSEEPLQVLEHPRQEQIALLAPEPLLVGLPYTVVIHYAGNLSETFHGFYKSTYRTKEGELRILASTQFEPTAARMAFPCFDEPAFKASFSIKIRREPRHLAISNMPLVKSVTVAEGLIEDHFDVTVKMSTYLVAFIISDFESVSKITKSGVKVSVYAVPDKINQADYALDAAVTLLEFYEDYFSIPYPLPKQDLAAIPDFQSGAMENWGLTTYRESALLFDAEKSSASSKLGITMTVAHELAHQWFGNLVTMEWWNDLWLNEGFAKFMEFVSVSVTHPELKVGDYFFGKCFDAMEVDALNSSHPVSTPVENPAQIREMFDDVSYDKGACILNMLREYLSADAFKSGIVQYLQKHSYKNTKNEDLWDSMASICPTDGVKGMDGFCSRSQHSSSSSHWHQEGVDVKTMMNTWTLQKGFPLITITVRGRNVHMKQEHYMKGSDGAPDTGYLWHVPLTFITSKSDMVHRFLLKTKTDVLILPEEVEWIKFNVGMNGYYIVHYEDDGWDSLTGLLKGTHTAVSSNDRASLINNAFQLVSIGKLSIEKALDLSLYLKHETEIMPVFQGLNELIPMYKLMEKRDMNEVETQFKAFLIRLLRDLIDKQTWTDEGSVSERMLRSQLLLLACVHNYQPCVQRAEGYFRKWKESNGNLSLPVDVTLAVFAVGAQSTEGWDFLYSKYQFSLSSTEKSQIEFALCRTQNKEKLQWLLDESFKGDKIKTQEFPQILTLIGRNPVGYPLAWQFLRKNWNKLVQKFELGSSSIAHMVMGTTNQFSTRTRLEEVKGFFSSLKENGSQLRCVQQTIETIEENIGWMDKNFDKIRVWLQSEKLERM
# Numbers without * were called inactive; ? = inconclusive; nt = no result shown; ! = a repeat was not active. In the library only some 3.7% were active in any assay of this set; here they are far more common.
SMILES,E-selectin induc,DENV2 CPE,F508del corr,FGF22 binding,ERAP1 HTS inh
CCOc1cccc(-c2c(C(=O)N/N=C/c3ccc(Br)cc3)nnn2-c2nonc2N)c1,nt,47.5*,1.0,-0.1,-0.5
C[C@H]1CCCCO[C@@H](CN(C)S(=O)(=O)c2cccs2)[C@@H](C)CN([C@@H](C)CO)C(=O)c2cc(NS(=O)(=O)c3ccccc3)ccc2O1,-0.1,5.4,0.9,nt,-6.7
COc1ccc(NC(=O)C(CC(=O)O)Cc2ccc(C)cc2)cc1 (configuration not stated),nt,-1.4,2.9,43.2*,4.3
COc1ccc(NC(=O)CSc2n[nH]c(-c3ccccc3)n2)cc1S(N)(=O)=O,-0.2,52.5*,0.9,1.1,1.1
Cc1ccc(C2=NN(C(=O)c3ccco3)C(O)(C(F)(F)F)C2)cc1 (configuration not stated),nt,-0.5,-0.9,43.9*,-1.2
O=C(CN1CCOCC1)NCC[C@@H]1CC[C@H](NC(=O)c2ccc3c(c2)OCO3)[C@@H](CO)O1,-0.2,22.0*,0.7,-0.2,-0.5
O=C(Cn1sc2ccccc2c1=O)Nc1ccc(F)cc1,0.0,-13.9,-3.9,43.1*,29.0
CCCC#Cc1cnc2c(c1)C(=O)N([C@@H](C)CO)C[C@H](C)[C@@H](CN(C)Cc1ccncc1)O2,0.7,5.7,nt,-0.1,-5.2
O=C(CCN1CCCCC1)NCC[C@@H]1CC[C@H](NC(=O)C2CCCC2)[C@@H](CO)O1,0.0,2.9,1.0,-0.2,-1.5
CC(C)CC#Cc1cnc2c(c1)C(=O)N([C@H](C)CO)C[C@@H](C)[C@@H](CN(C)C(=O)c1ccc(F)cc1)O2,1.4,21.1*,-2.2,0.0,-2.7
O=C(C[C@@H]1CC[C@H](NC(=O)CC2CC2)[C@H](CO)O1)NCc1ccccc1,-0.1,?,0.9,nt,nt
CCC(=O)Nc1ccc2c(c1)C(=O)N(C)[C@@H]1CC[C@H](CC(=O)O)O[C@H]1CO2,0.1,24.0*,-3.7,0.0,-0.5
Cc1c(C(=O)NCc2cccnc2)oc2ccc(S(=O)(=O)N3CC(C)CC(C)C3)cc12 (configuration not stated),nt,21.2*,0.0,0.1,nt
CC(O)[C@H]1CN=C(N)N1CC(C)(C)C (some centres not stated),-0.2,-0.9,0.8,-0.4,nt
C[C@H](NC(=O)C[C@H]1CC[C@H](NC(=O)CN2CCOCC2)[C@H](CO)O1)c1ccccc1,0.2,?,2.6,0.0,-1.3
COc1cccc(CN(C)CC(=O)Nc2ccccc2N2CCOCC2)c1OC,2.7,-2.3,-2.2,42.5,-1.0
CCOC(=O)[C@]12CCCC=C1N(Cc1ccco1)C(=O)[C@H](CC(=O)N1CCC(c3ccccc3)CC1)C2,nt,38.2*,-0.3,-0.4,-1.5
COc1ccccc1NC(=S)N1CCCCCC1,65.2*,-6.1,0.7,0.0,-3.2
COc1ccc(S(=O)(=O)N(C)C[C@@H]2Oc3ccc(NS(=O)(=O)c4c(C)noc4C)cc3C(=O)N([C@@H](C)CO)C[C@H]2C)cc1,189.0*,nt,1.2,-0.1,3.7
C[C@@H]1CN([C@H](C)CO)S(=O)(=O)c2ccc(C#Cc3ccccc3)cc2O[C@@H]1CN(C)C(=O)CN(C)C,0.7,39.8*!,1.4,-0.1,1.3
COc1ccc(CNC(=O)c2cc3c(c(-c4cccc(-c5cccc(C#N)c5)c4)n2)[C@H](CCO)N([S@@](=O)C(C)(C)C)C3)cc1,54.5*,2.9,3.7,0.7,-0.3
CCCCc1nc(Cl)c(CO)n1Cc1ccc(-c2ccccc2-c2nn[nH]n2)cc1,0.3,-0.6,8.1*,0.0,3.6
Cc1ccc(S(=O)(=O)N[C@@H]2CC[C@H](CCNC(=O)C3CC3)O[C@H]2CO)cc1,-0.5,0.9,0.8,0.5,-3.9
Cc1ccc(C)c(N2CCN(C(=O)c3ccc(Cl)c(NC4=NC5CS(=O)(=O)CC5S4)c3)CC2)c1 (configuration not stated),-0.5,28.0*,-1.3,-0.1,1.0
O=C1CCCN1CCc1cccc2ccccc12,0.5,-9.5,1.0,43.4*,-6.1
SMILES,E-selectin induc,DENV2 CPE,F508del corr,FGF22 binding,ERAP1 HTS inh
C[C@H](NC(=O)c1nc[nH]c1C(=O)N1CCN(C(=O)OC(C)(C)C)CC1)C(=O)OC(C)(C)C,0.0,-12.4,1.7,0.6,nt
CCC(=O)N1CCC2(CC1)CN(Cc1cc(F)ccc1F)[C@H](CO)c1[nH]c3cc(OC)ccc3c12,0.2,-5.1,2.5,0.0,1.8
Cc1ccc(-c2nn(-c3cc(N4CCNCC4)ccc3[N+](=O)[O-])c(=O)c3ccccc23)cc1,66.4*,1.1,-2.6,-0.2,-0.8
COC(=O)[C@H]1[C@H](CO)[C@H]2Cn3c(ccc(-c4ccccc4F)c3=O)[C@H]2N1C(=O)c1cnccn1,-0.3,?,-2.6,0.1,-0.5
Cc1noc(C)c1S(=O)(=O)N(C)C[C@H]1Oc2ccc(NS(C)(=O)=O)cc2CC(=O)N([C@@H](C)CO)C[C@H]1C,27.8*,nt,-3.1,0.7,1.8
C[C@@H]1CN([C@H](C)CO)C(=O)c2cccc(NC(=O)Nc3ccc4c(c3)OCO4)c2O[C@H]1CN(C)Cc1ccccc1,0.1,-4.6,-1.7,0.1,-0.3
O=C(CCCOc1ccccc1)N1CCN(S(=O)(=O)c2ccc(Cl)cc2)CC1,nt,0.4,1.1,0.4,2.5
O=C(C[C@H]1C(=O)N(Cc2ccccc2)C[C@@H]1Cc1ccccc1)Nc1ccc(Br)cc1,-1.0,25.6*,2.1,-0.2,13.3
Cc1noc(C)c1S(=O)(=O)N(C)C[C@H]1OCCCC[C@@H](C)Oc2ccc(NC(=O)CCCN(C)C)cc2C(=O)N([C@@H](C)CO)C[C@H]1C,0.0,9.8,0.2,-0.5,-3.0
CCCNC(=O)Nc1ccc2c(c1)C(=O)N(C)C[C@@H](OC)[C@H](C)CN(C)[C@@H](C)CO2,0.3,-1.2,-1.0,-0.2,2.4
C[C@@H]1CN([C@H](C)CO)C(=O)c2cc(NC(=O)CCCCCC(=O)Nc3ccccc3N)ccc2O[C@H]1CN(C)C(=O)Nc1ccc2c(c1)OCO2,27.9*,-15.7,1.2,0.1,2.9
CCOc1ccc(-c2nnc3ccc(SCC(=O)Nc4nc5ccccc5s4)nn23)cc1,-1.7,-3.2,nt,6.6*,2.1
Cc1ccc2c(c1)N(CCCC(=O)NCc1ccc3c(c1)OCO3)C(=O)CO2,0.0,91.7*,5.0,0.0,-0.4
O=C(CCN1CCCCC1)N[C@@H]1CC[C@H](CCn2cc(-c3ccc(F)cc3)nn2)O[C@@H]1CO,-0.3,5.2,0.9,-0.1,-2.2
COc1ccc(S(=O)(=O)Nc2ccc3c(c2)C(=O)N([C@@H](C)CO)C[C@@H](C)[C@H](CN(C)C(=O)Nc2cccc4ccccc24)O3)cc1,0.9,-9.8,-1.3,-0.3,-1.9
CCCCN1C(=O)C(CC(=O)NC2CC2)CC(C(=O)N(CC)CC)=C1C (configuration not stated),-0.2,22.9*,0.9,43.0*,-2.5
CC(=O)Nc1ccc(S(=O)(=O)Oc2cccc(/C=C3\SC(N)=NC3=O)c2)cc1,nt,4.9,-4.4,43.3*,3.3
C[C@H](CO)N1C[C@H](C)[C@H](CN(C)C(=O)c2ccccc2)Oc2cc(/C=C/c3ccccc3)ccc2S1(=O)=O,0.8,-3.3,1.0,0.6,-4.6
